# Screening results: PubChem BioAssay, Sanford-Burnham Center for Chemical Genomics
# Rows were chosen to be rich in hits. Some 1.8% of all compounds tested hit in one or more screens of this group.
# Jurkat NFkB inh – lowers PMA/ionomycin-induced NF-kB signal in Jurkat cells | PMA/ionomycin-induced NF-kB luciferase reporter, luminescence | inhibition, % at 4 µM | 330,000 compounds, 0.53% hits | AID 435003; in the data active = inhibition above about 50%
# Gli-Sufu antag – antagonists of Gli-Sufu signaling. Sufu-KO-LIGHT fibroblasts, Gli luciferase reporter luminescence. 340,000 compounds, 0.74% hits. inhibition, % at 5 µM;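 active = inhibition above about 55%, limit read from the data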;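 also: 0% = DMSO-treated cells and 100% = wells with medium but no cells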
# 697 NFkB inh – inhibitors of the PMA/ionomycin-induced NF-kB reporter in 697 B cells; 697 B-cell NF-kB luciferase reporter, 16 h; inhibition, % at 4 µM; 330,000 compounds, 0.33% hits; AID 435022; in the data active = inhibition above about 35%
# hiPSC survival – increases survival of single human iPS cells; hiPSC single-cell survival, ATPlite luminescence; 100% = ROCK inhibitor wells, 0% = DMSO; survival enhancement, % at 20 µM; 360,000 compounds, 0.044% hits; in the data active = survival enhancement above about 18%;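 also: cells exposed to compounds for 16 hours before the ATP read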
# Hep lipid drop – hepatic lipid droplet formation modulation. 240,000 compounds, 0.4% hits. AML12 mouse hepatocytes, oleate lipid droplets, BODIPY imaging. inhibition, % at 6.5 µM;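 active = lipid droplet intensity inhibited by at least 50%, with more than 500 cells counted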
#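 Assay system: AML12 hepatocytes (mouse); Probe or stimulus: oleic acid at 100 µM to induce lipid droplet formation; Dosing: compound at 6.5 µM only; Schedule: compound with oleate, overnight; Detection: fluorescence imaging, 20x objective, two fields per well; Measure: % inhibition of lipid droplet signal.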
# TAG inh – inhibitors of triacylglycerol accumulation; H9c2 cells, Nile Red lipid (TAG) fluorescence; cells loaded with 200 µM oleic acid; inhibition, % at 12.5 µM; 230,000 compounds, 0.66% hits;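 active = pattern-corrected inhibition of lipid staining of at least 50% with the nuclear-stain viability signal not falling by more than 50%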;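 also: 0% = DMSO wells and 100% = triacsin C control wells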
# TAG conf – confirmation of triacylglycerol accumulation inhibitors; shares compounds with TAG inh; H9c2 lipid accumulation, Nile Red fluorescence; cells loaded with 200 µM oleic acid; inhibition, % at 12.5 µM; 990 compounds, 71% hits;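 active = mean inhibition across replicates of 40% or more; inactive = mean inhibition below 40%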;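 also: plate controls were DMSO only wells for no effect and Triacsin C treated wells for full effect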
# Numbers without * were called inactive; ? = inconclusive; . = not tested or not shown.
SMILES,Jurkat NFkB inh,Gli-Sufu antag,697 NFkB inh,hiPSC survival,Hep lipid drop,TAG inh,TAG conf
COc1ccc(S(=O)(=O)Nc2c(C(=O)O)[nH]c3ccc(OC)cc23)cc1,5.4,-2.7,7.9,1.8,-0.6,.,.
CCN(CC)CCCNc1nc2cc(OC)c(OC)cc2c2nc(-c3ccccc3)nn12,-66.7,12.5,17.9,-6.4,1.3,60.6*,36.0
CCc1ccc(NC(=O)Cn2nnc(C(=O)NCc3cccs3)c2N)cc1,4.7,-3.8,8.9,-1.6,6.5,2.2,.
COc1ccc(/C=N/NC(=O)c2ccn[nH]2)cc1COc1ccc([N+](=O)[O-])c(C)c1,44.1,-3.4,6.9,-0.1,-4.9,-13.9,.
COc1ccc([C@H]2C[C@H](O)[C@@H](n3cc(-c4ccc(F)cc4)nn3)CN2Cc2cccs2)cc1,.,.,.,-2.4,.,58.9*,52.4*
COc1ccc(N2C(=O)CC2(C#N)c2ccc(OCc3ccccc3)cc2)cc1 (stereo not drawn),0.0,-1.0,-6.6,0.6,-4.6,.,.
OCCCn1c(C2CCCN2c2nc(-c3ccc(Cl)cc3)cs2)nc2cc(Cl)c(N3CCCCC3)cc21 (stereo not drawn),8.3,8.4,13.3,1.0,.,62.1*,56.0*
O=C(CCl)Nc1cc2[nH]c(=O)[nH]c2cc1Br,31.0,13.7,-51.2,-0.2,-0.1,51.4*,68.7*
COC(=O)c1cn[nH]c1NC(=S)Nc1ccccc1C,7.6,-47.1,-53.5,-1.2,.,.,.
CCC(=O)Nc1c(-c2ccc(C)cc2)c(=O)c2ccccc2n1C,-31.3,12.4,-1.2,0.0,-2.9,.,.
CCOC(=O)c1c(CN2CCN(C)CC2)n(-c2ccccc2)c2cc(Br)c(O)cc12,-0.3,12.7,2.6,-0.3,25.7,10.8,.
COc1ccc(CCNC(=O)CN2C(=O)NC3(CCCCC3C)C2=O)cc1 (stereo not drawn),-6.2,-6.5,15.8,3.0,.,-7.2,.
CN(C)CCCNC(=O)C[C@H]1C[C@H](C(=O)N2CCCCC2)[C@@]2(CCc3ccccc3)c3[nH]c4cc(-c5ccco5)ccc4c3CCN2C1=O,.,16.7,4.0,-4.1,.,57.0*,70.2*
COC(=O)[C@]1(Cc2ccccc2)N[C@H](c2ccc(-c3cccc(Cl)c3)c(OC)c2)[C@@H]2C(=O)N(C)C(=O)[C@@H]21,.,28.1,.,-3.1,.,55.1*,44.7*
Cc1ccc(CN2CCc3c(OCC(=O)Nc4cc(C)ccc4C)cccc3C2=O)cc1,5.9,.,-4.0,.,?,.,.
Cc1ccc(C(=O)NCCN2C3=NC[C@H](C(C)C)N3C[C@H]2Cc2ccc(O)cc2)cc1Br,19.0,23.7,9.4,-3.2,-15.9,56.6*,40.2*
O=C(/C=C/c1ccccc1Cl)NCc1cccs1,-27.4,-50.0,-16.9,-1.4,-10.2,.,.
CN(C)CCCNC(=O)C[C@H]1C[C@H](C(=O)N2CCCCC2)[C@@]2(C)c3[nH]c4cc(-c5ccco5)ccc4c3CCN2C1=O,.,2.1,7.5,-1.9,.,57.8*,22.5
CS(=O)(=O)c1ccc(C(=O)OCC(=O)N2CCOCC2)cc1[N+](=O)[O-],.,.,.,5.0,.,61.7*,59.2*
CC(=O)c1cccc(S(=O)(=O)N2CCCC(c3nc4c(nnn4Cc4ccccc4Cl)c(=O)[nH]3)C2)c1 (stereo not drawn),19.1,-3.3,7.3,0.5,-18.4,.,.
COc1cc(CNCCc2ccc(S(N)(=O)=O)cc2)ccc1OCc1ccc(Cl)cc1,17.3,2.8,-34.6,-1.1,.,.,.
C[C@H](CO)N1C[C@H](C)[C@@H](CN(C)S(=O)(=O)c2cccs2)Oc2c(NC(=O)Nc3ccccc3)cccc2C1=O,-5.7,-7.2,11.9,2.3,.,-18.3,.
CCCCCOc1ccc(NC(=O)CSc2cccc3cccnc23)cc1,4.8,1.0,-6.4,-0.8,-0.8,57.5*,55.6*
CCCN1CCC(=O)N([C@H](CSc2ccc(C)cc2)Cc2ccccc2)CC1,6.8,29.9,19.0,1.0,.,-6.4,.
Cc1cc(C)n2c(SCC(C)C)nnc2n1,-13.0,-8.7,0.8,1.0,-1.2,-20.5,.
SMILES,Jurkat NFkB inh,Gli-Sufu antag,697 NFkB inh,hiPSC survival,Hep lipid drop,TAG inh,TAG conf
Cc1ccc2c(c1)N(C(=O)CCC(=O)NCCCN1CCC(Cc3ccccc3)CC1)CCO2,21.1,10.8,-7.7,-4.6,-9.4,60.8*,59.8*
Cc1cc(C(=O)CSc2nnc(-c3ccccc3)n2Cc2ccc3c(c2)OCO3)c(C)n1C,-7.4,2.3,-19.8,-0.5,.,13.7,.
CCC(=O)Nc1c(-c2ccc(OC)cc2)c(=O)c2ccccc2n1C,-8.6,7.4,14.9,-4.2,1.6,61.0*,3.5
COc1ccc(NS(=O)(=O)c2cccc(C(=O)NNC(=O)c3cc(C)oc3C)c2)cc1,-2.5,-4.9,7.7,2.5,23.7,.,.
CN(C)CCCn1c(=O)n(CCc2ccccc2)c(=O)c2c3c(sc21)CCCCC3,10.9,12.3,-16.9,-0.7,17.1,54.5*,50.0*
COc1cc(NC(=O)c2cc([N+](=O)[O-])ccc2NC(=O)CN2CCN(c3ccccn3)CC2)cc(OC)c1,-10.6,-4.6,21.0,1.9,-11.7,59.8*,79.4*
CN1CCN(c2ccc([N+](=O)[O-])cc2C(=O)c2ccc(Cl)cc2)CC1,46.1,6.3,-38.1,0.0,-5.7,53.8*,49.5*
COc1ccc(CNc2nc3ccccc3s2)cc1OC,-33.2,-30.1,-67.4,-0.2,.,.,.
O=C(COC(=O)c1cc([N+](=O)[O-])ccc1N1CCOCC1)Nc1ccc(Cl)cn1,29.0,-20.6,-3.1,-0.3,-20.5,50.7*,40.0
Cc1ccc(S(=O)(=O)NNC(=O)Nc2ccc(C)c(C)c2)c(C)c1,-8.1,0.6,0.8,-0.3,-2.5,.,.
CCn1c(COc2ccc(C(C)C)cc2)nnc1SCC(=O)Nc1nccs1,23.4,-9.8,-16.0,0.0,4.5,57.3*,14.6
CCOCC(=O)NC1CCc2cc(OC)c(OC)c(OC)c2-c2ccc(SC)c(=O)cc21 (stereo not drawn),.,48.0,.,-1.1,.,54.1*,37.8
O=C(CCC1CCCCC1)NCCN1C2=NC[C@@H](Cc3ccccc3)N2C[C@H]1Cc1ccc(O)cc1,-1.6,45.3,-4.3,-3.4,-12.9,62.9*,62.1*
Cc1cccc2sc(NC(=O)CN(C)S(=O)(=O)c3ccc(Br)s3)nc12,6.2,-2.8,8.5,-1.5,34.9,51.5*,39.8
CCC1(C)NC(=O)N(CC(=O)NCC(=O)Nc2c(C)cc(C)cc2C)C1=O (stereo not drawn),-20.1,-7.9,19.5,0.1,.,-3.9,.
